Data as given in article PMC9066168 (RSC Advances, 2019).
≈ marks a conversion by molar mass, not a printed value. Marks after values point to notes of the source that are not given here.

Assays:
Type in all cases: cell-based
[1] = test system: Candida albicans (MTCC 227); experiment: microbe, parasite or virus in culture; conditions: for diameter of the inhibition zone, C. albicans: 0.1 mL of 50 mg mL^-1 in DMSO per 8 mm well, 18-24 h, NA = no activity
[2] = test system: methicillin resistant Staphylococcus aureus (MRSA); experiment: microbe, parasite or virus in culture; conditions: for diameter of the inhibition zone, MRSA: 0.1 mL of 50 mg mL^-1 in DMSO per 8 mm well, 18-24 h, NA = no activity
[3] = test system: Staphylococcus epidermidis (MTCC 435); experiment: Minimum inhibitory concentration, agar dilution method; conditions: MTCC435, 24 h, read-out: Minimum inhibitory concentration, S. epidermidis
[4] = test system: Shigella flexneri (MTCC 1457); experiment: Minimum inhibitory concentration, agar dilution method
Procedure, shortened: (§1)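 Bacteria were grown from a loopful in broth at 37 °C for 4 h and adjusted to McFarland turbidity, about (1 to 2) × 10^8 CFU per mL. Test compound in DMSO was mixed into Muller Hinton agar over 0.001–2 mg mL−1. Plates were swab-inoculated with 0.1 mL culture and held at 37 °C for 24 h. MIC was the lowest concentration preventing visible growth, with DMSO as control.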

[5] = test system: Staphylococcus aureus (MTCC 740); experiment: Minimum inhibitory concentration, agar dilution method; conditions: MTCC740, 24 h, read-out: Minimum inhibitory concentration, S. Aureus
[6] = test system: Shigella flexneri (MTCC 1457); experiment: microbe, parasite or virus in culture
[7] = test system: Enterococcus faecalis (MTCC 439); experiment: microbe, parasite or virus in culture
[8] = test system: methicillin resistant Staphylococcus aureus (MRSA); experiment: Minimum inhibitory concentration, agar dilution method; conditions: 24 h, read-out: Minimum inhibitory concentration, MRSA
Procedure, shortened: as §1

[9] = test system: Staphylococcus aureus (MTCC 740); conditions: 0.1 mL of 50 mg mL^-1 in DMSO per 8 mm well, 18-24 h; NA = no activity
[10] = test system: Enterococcus faecalis (MTCC 439); experiment: Minimum inhibitory concentration, agar dilution method; conditions: MTCC439, 24 h, read-out: Minimum inhibitory concentration, E. faecalis
[11] = test system: Staphylococcus epidermidis (MTCC 435); conditions: 0.1 mL of 50 mg mL^-1 in DMSO per 8 mm well, 18-24 h; NA = no activity
[12] = test system: human osteosarcoma cell line MG63; experiment: Antitumor MTT assay
[13] = test system: Candida albicans (MTCC 227); experiment: Minimum inhibitory concentration, agar dilution method; conditions: Muller Hinton agar, 25 °C, 24 h
[14] = 0.1 mL of 50 mg mL^-1 in DMSO per 8 mm well, 18-24 h, NA = no activity

## C[C@@H]1[C@H](O)[C@@H](C)/C=C/C=C/C=C/C=C/C=C/C=C/C=C/[C@H](O[C@@H]2O[C@H](C)[C@@H](O)[C@H](N)[C@@H]2O)C[C@@H]2O[C@](O)(C[C@@H](O)C[C@@H](O)[C@H](O)CC[C@@H](O)C[C@@H](O)CC(=O)O[C@H]1C)C[C@H](O)[C@H]2C(=O)O [Amphotericin B]
[1]
  diameter of the inhibition zone, C. albicans: 34 ^d mm
[1]; Candida albicans, MTCC227, read-out: diameter of the inhibition zone, C. albicans
  zone of inhibition at 50 µg/mL: 34 mm

## S=c1[nH]c2ccccc2[nH]1 [BzimSH, benz-imidazoline-2-thione]
[1]
  diameter of the inhibition zone, C. albicans: 13 mm

## CNC(C)C1CCC(N)C(OC2C(N)CC(N)C(OC3OCC(C)(O)C(NC)C3O)C2O)O1 (stereo not drawn) [Gentamicin, reference compound]
[2]
  diameter of the inhibition zone, MRSA: 33 ^d mm
[2]; Staphylococcus aureus, MRSA, read-out: diameter of the inhibition zone, MRSA
  zone of inhibition at 50 µg/mL: 33 mm
[3]
  MIC: 30 µg/mL (≈ 62.8 µM)
[4]; Muller Hinton agar, 37 °C, 24 h
  Minimum inhibitory concentration, S. flexneri: 5 µg/mL (≈ 10.5 µM)
[4]; Shigella flexneri, MTCC1457, 24 h, read-out: Minimum inhibitory concentration, S. flexneri, Muller Hinton agar, 37 °C, 24 h
  MIC: 7 µg/mL (≈ 14.7 µM)
[5]
  MIC: 0.5 µg/mL (≈ 1.05 µM)
[6]; [14]
  diameter of the inhibition zone, S. flexneri: 34.5 ^d mm
[6]; Shigella flexneri, MTCC1457, read-out: diameter of the inhibition zone, S. flexneri
  zone of inhibition at 50 µg/mL: 34.5 mm
[7]; [14]
  diameter of the inhibition zone, E. faecalis: 27 ^d mm
[7]; Enterococcus faecalis, MTCC439, read-out: diameter of the inhibition zone, E. faecalis
  zone of inhibition at 50 µg/mL: 27 mm
[8]
  MIC: 10 µg/mL (≈ 20.9 µM)
[9]
  diameter of the inhibition zone, S. aureus: 26 ^d mm
[10]
  MIC: 30 µg/mL (≈ 62.8 µM)
[11]
  diameter of the inhibition zone, S. epidermidis: 25 ^d mm

## c1ccc(P(c2ccccc2)c2ccccc2)cc1 [PPh3, triphenylphosphine, reference compound]
[12]; Homo sapiens, MG-63, 24 h
  IC50: > 100 µM

## S=c1cccc[nH]1 [PySH, pyridine-2-thione, reference compound]
[12]; Homo sapiens, MG-63, 24 h
  IC50: 29.7 µM

## O=c1cc[nH]c(=S)[nH]1 [tucH2, 2-thiouracil, reference compound]
[12]; Homo sapiens, MG-63, 24 h
  IC50: 44.3 µM
[11]
  diameter of the inhibition zone, S. epidermidis: inactive

## [Ag2(purSH2)2(dppm)2](NO3)2·2H2O [Complex 5]
[1]
  diameter of the inhibition zone, C. albicans: 17 mm
[9]
  diameter of the inhibition zone, S. aureus: 12 mm
[12]; MG63 cells, 24 h exposure, MTT, 570 nm
  IC50: 7.62 µM
[13]
  Minimum inhibitory concentration, C. albicans: 50 µg/mL
[11]
  diameter of the inhibition zone, S. epidermidis: 12 mm

## purine-6-thione [purSH2, reference compound]
[2]
  diameter of the inhibition zone, MRSA: 18 mm
[1]
  diameter of the inhibition zone, C. albicans: inactive
[9]
  diameter of the inhibition zone, S. aureus: 13 mm
[11]
  diameter of the inhibition zone, S. epidermidis: inactive
